High-throughput results deposited in PubChem by several laboratories.
Hits are enriched below; roughly 4.9% of the tested compounds scored in any of these assays.
APP 5'UTR act: activators of APP 5'UTR luciferase reporter, primary screen, SH-SY5Y cells; SH-SY5Y APP 5'UTR luciferase reporter, luminescence; zero percent = DMSO vehicle wells; activation, % at 2 µM; 190,000 compounds, 1% hits; AID 1276, 2008;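 active = activation above a set limit, based on mean plus 3 SD of controls, cut at about 140% in these data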
STAT1 act: STAT1 signaling activators, primary screen, cell-based, HTS, luciferase reporter | NIH 3T3 STAT1-luciferase reporter, IFN-gamma, luminescence; 100% = IFN-gamma alone, no compound | activation (% of control), % at 5.5 µM | 200,000 compounds, 2.6% hits;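 active = activation above the screen-wide mean activation plus 3 SD, cut at about 130% in these data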;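 also: raw ratio to IFN-gamma control signal so 100% means no change and 0% no light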
STAT3 activator: IL-6 driven STAT3 reporter potentiators, primary screen, U3A cells, luciferase, luminescence, MLSCN library. AID 871, 2007. 190,000 compounds, 0.91% hits. activation (% of control), % at 5.6 µM. IL-6 STAT3-luciferase reporter; 100% = signal with IL-6 EC80 alone;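 active = activation above the screen-wide mean of compound activation plus 3 SD, cut at about 130% in these data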;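 also: 0% = background luminescence of wells with medium and substrate only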
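system = STAT3-luciferase reporter U3A cells | reagent = IL-6 stimulus at 33 ng/mL final | timing = 1 h compound pre-exposure, 6 h IL-6 stimulation, 37 °C | measured by = luminescence | evaluation = % activation versus median of IL-6-stimulated wells | control set = IL-6-only wells as 100% reference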
STAT3 inh: IL-6 driven STAT3 reporter inhibitors, primary screen, U3A cells, luciferase, luminescence, MLSCN library | IL-6 STAT3-luciferase reporter; host cell line lacks STAT1 | inhibition, % at 5.5 µM | 190,000 compounds, 0.89% hits | AID 862, 2007;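 active = inhibition above the mean inhibition across all screened compounds plus 3 SD, cut at about 44% in these data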;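 also: 0% = DMSO only wells and 100% = 100 µM nifuroxazide control wells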
STAT1 inh: STAT1 signaling inhibitors, primary screen, cell-based, HTS, luciferase reporter; 200,000 compounds, 0.35% hits; inhibition, % at 5.5 µM; NIH 3T3 STAT1-luciferase reporter, IFN-gamma, luminescence; AID 920, 2007;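 active = inhibition above a set limit, the mean inhibition across all tested compounds plus 3 SD, cut at about 34% in these data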;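 also: 0% = IFN-gamma with DMSO and 100% = IFN-gamma with 300 µM nifuroxazide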
NF-kB expr up: activators of NF-kB expression in neurons, primary screen, cell-based, HTS. 190,000 compounds, 1.6% hits. fold change at 12.5 µM. human neuronal cells, NF-kB reporter expression; stronger effect = higher value; in the data active = fold change above about 3.3
The depositor's hits bear a star.

SMILES	APP 5'UTR act	STAT1 act	STAT3 activator	STAT3 inh	STAT1 inh	NF-kB expr up
CCOc1c(Cl)cc(C(=O)Nc2ccccc2C(=O)O)cc1Cl	-6	120	124	-21	-21	4*
Cc1ccc(C(=O)/C=C/c2ccc3c(c2)OCO3)o1	21	105	94	10	-5	1.8
Cc1ccc(C(O)c2nc3ccccc3n2C(C)C)cc1 (configuration not stated)	-4	98	91	13	2	0.81
O=C(Nc1nnc(Cc2ccccc2)s1)c1cccs1	23	122	110	-9	-25	1.7
c1ccc(-c2noc(-c3ccco3)n2)nc1	192*	137*	79	28	-39	2.1
CN1CCN(NC(=O)c2cc(Br)ccc2Cl)CC1	3	100	100	7	-1	1.1
Cc1ccc(-c2nnnn2C2C/C(=N\NC(N)=S)C3OCC2O3)cc1 (configuration not stated)	4	110	104	1	-8	1.2
CC(=O)Nc1ccc(N=Nc2c(C)[nH]n(C(N)=S)c2=O)cc1	5	126	103	5	-27	1.5
CCn1c(NC(C)=O)nc2ccccc21	12	101	101	0	2	1.1
COCCN(C(=O)c1ccccc1OC1CCN(S(C)(=O)=O)CC1)C(C)C	10	95	97	9	5	1.1
CC1CCN(c2ccc(NC(=O)Cc3ccccc3)cc2)CC1	49	142*	104	7	-47	1.1
COC(=O)c1oc2ccccc2c1NC(=O)/C=C/C(=O)O	8	97	108	-6	3	1.6
CCN(CC)C(=O)c1sc(N2C(=O)Nc3ccccc3N2O)c(C(=O)OC)c1C	-3	96	93	10	3	1.3
CC(=O)Nc1ccc(/C=N/Nc2nc3ccccc3[nH]2)cc1	20	115	102	-8	-16	1.6
CCCc1ccc(OCc2ccc(C(=O)OC)o2)c(OC)c1	71	132*	110	-12	-35	2.8
CCOc1ccc2cc(/C=C/C(=O)c3ccco3)c(Cl)nc2c1	19	103	101	-1	-4	2.6
CN(CC(O)COCc1ccc2c(c1)OCO2)C1CCCCC1 (configuration not stated)	-5	100	103	-1	0	1
COc1ccc(NC(=O)c2ccccc2[N+](=O)[O-])cc1	9	106	96	8	-6	1.2
CCn1cnc2cc(NCc3ccc(C)cc3)ccc21	87	136*	100	3	-38	2.4
c1cc2c(cc1C1=NNC(=NC3CC3)SC1)OCCO2	-51	12	10	108*	94*	0.26
CCOC(=O)CN1N=C(/C=C/c2ccc(C(C)C)cc2)CCC1=O	16	126	104	-2	-30	2
Fc1ccccc1/C=C1\CCCC2=C1NC(=S)NC2c1ccccc1F (configuration not stated)	4	94	99	6	4	1.1
Cc1ccc(NC(=S)NCCc2ccccc2)nc1	29	136*	116	-11	-42	1.8
CNc1ccccc1C(=O)OCC(=O)c1ccc(F)cc1	8	132*	94	15	-38	1.6
CC(C)CC(=O)Nc1ccc2oc(-c3cccnc3)nc2c1	50	124	96	10	-26	2.1
CC(C)c1ccc(/C=N/NC(=O)c2ccccc2Cl)cc1	-61	139*	115	-11	-46	1.7
Clc1ccc(-c2nnc(-c3ccco3)o2)cc1	91	144*	86	19	-48	2.3
O=C1/C(=C/Nc2ccc3c(c2)OCO3)CCc2ccccc21	153*	46	21	93*	59*	2.2
O=C(c1cccs1)N1CCC(c2ccccc2)C1 (configuration not stated)	68	135*	104	-1	-38	2.4
